Measurements published in ChEMBL document CHEMBL1145544, “Probing distal regions of the A2B adenosine receptor by quantitative structure-activity relationship modeling of known and novel agonists” (J Med Chem, 2008).

Molecular target: T1, Adenosine receptor A2b (Homo sapiens) (UniProt P29275)
T1 sequence (whole entry): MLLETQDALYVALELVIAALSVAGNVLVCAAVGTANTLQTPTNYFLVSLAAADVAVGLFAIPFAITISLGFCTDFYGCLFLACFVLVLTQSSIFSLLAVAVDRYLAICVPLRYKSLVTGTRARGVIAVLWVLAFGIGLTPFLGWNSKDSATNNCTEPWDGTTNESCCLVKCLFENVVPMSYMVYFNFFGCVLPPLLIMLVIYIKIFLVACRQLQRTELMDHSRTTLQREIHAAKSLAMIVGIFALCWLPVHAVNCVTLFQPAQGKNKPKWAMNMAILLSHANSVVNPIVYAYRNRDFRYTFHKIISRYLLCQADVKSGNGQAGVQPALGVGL
Assay: Agonist activity human adenosine A2B receptor expressed in CHO cells assessed as stimulation of adenylate cyclase relative to NECA
Type: functional, cell-based
Summary of the method: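 Stably transfected CHO cells; cAMP accumulation by enzyme immunoassay kit. Relative potency computed as pEC50(compound) minus pEC50(NECA) determined in the same publication.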

SMILES | Activity
Nc1nc(OCCc2cc[nH]c2)nc2c1ncn2[C@@H]1O[C@H](CO)[C@@H](O)[C@H]1O | -1.27
CCNC(=O)[C@H]1O[C@@H](n2cnc3c(NNC(=O)Cc4cccs4)nc(Cl)nc32)[C@H](O)[C@@H]1O | -0.576
Nc1nc(OCCc2c[nH]c3ccc(Cl)cc23)nc2c1ncn2[C@@H]1O[C@H](CO)[C@@H](O)[C@H]1O | -1.19
CCNC(=O)[C@H]1O[C@@H](n2cnc3c(NNC(=O)c4ccc[nH]4)nc(Cl)nc32)[C@H](O)[C@@H]1O | -0.351
CCNC(=O)[C@H]1O[C@@H](n2cnc3c(Nc4ccc(OCC(=O)NCc5ccccc5)cc4)ncnc32)[C@H](O)[C@@H]1O | 0.014
CCNC(=O)[C@H]1O[C@@H](n2cnc3c(Nc4ccc(OCC(=O)Nc5ccc(C(C)(C)C)cc5)cc4)ncnc32)[C@H](O)[C@@H]1O | 0.976
Nc1nc(OCCc2ccccc2)nc2c1ncn2[C@@H]1O[C@H](CO)[C@@H](O)[C@H]1O | -1.4
Nc1nc(OCCc2c[nH]c3ccc(F)cc23)nc2c1ncn2[C@@H]1O[C@H](CO)[C@@H](O)[C@H]1O | -0.739
CCNC(=O)[C@H]1O[C@@H](n2cnc3c(Nc4ccc(OCC(=O)Nc5ccncc5)cc4)ncnc32)[C@H](O)[C@@H]1O | 0.681
CCNC(=O)[C@H]1O[C@@H](n2cnc3c(Nc4ccc(OCC(=O)NCc5ccc(OC)cc5)cc4)ncnc32)[C@H](O)[C@@H]1O | -0.19
Nc1nc(C#C[C@@H](O)c2ccccc2)nc2c1ncn2[C@@H]1O[C@H](CO)[C@@H](O)[C@H]1O | 0.416
CCNC(=O)[C@H]1O[C@@H](n2cnc3c(Nc4ccc(OCC(=O)Nc5ccc(Br)cc5)cc4)ncnc32)[C@H](O)[C@@H]1O | 1.17
CCNC(=O)[C@H]1O[C@@H](n2cnc3c(NNC(=O)c4ccco4)nc(Cl)nc32)[C@H](O)[C@@H]1O | -0.118
CCNC(=O)[C@H]1O[C@@H](n2cnc3c(Nc4ccc(OCC(=O)Nc5ccccc5)cc4)ncnc32)[C@H](O)[C@@H]1O | 1.33
CCNC(=O)[C@H]1O[C@@H](n2cnc3c(NNC(=O)c4sccc4C)nc(Cl)nc32)[C@H](O)[C@@H]1O | -0.327
CCNC(=O)[C@H]1O[C@@H](n2cnc3c(Nc4ccc(OCC(=O)Nc5ccc(I)cc5)cc4)ncnc32)[C@H](O)[C@@H]1O | 0.71
OC[C@H]1O[C@@H](n2cnc3c(NCc4ccccc4)ncnc32)[C@H](O)[C@@H]1O | -1.49
CCNC(=O)[C@H]1O[C@@H](n2cnc3c(NNC(=O)c4ccc(C)s4)ncnc32)[C@H](O)[C@@H]1O | -0.232
CC(C)(C)OC(=O)C1CCCN1C[C@@H](O)[C@H](Cc1ccccc1)NC(=O)[C@H](CC(N)=O)NC(=O)OCc1ccccc1 (stereo not given in full) | -0.405
CCNC(=O)[C@H]1O[C@@H](n2cnc3c(N)nc(C#C[C@H](O)c4ccccc4)nc32)[C@H](O)[C@@H]1O | 0
Nc1nc(OCCc2c[nH]c3ccc(I)cc23)nc2c1ncn2[C@@H]1O[C@H](CO)[C@@H](O)[C@H]1O | -1.13
CCNC(=O)[C@H]1O[C@@H](n2cnc3c(Nc4ccc(OCC(=O)NCc5ccccc5)cc4)nc(Cl)nc32)[C@H](O)[C@@H]1O | -0.053
CCNC(=O)[C@H]1O[C@@H](n2cnc3c(Nc4ccc(OCC(=O)Nc5ccccc5)cc4)nc(Cl)nc32)[C@H](O)[C@@H]1O | 0.561
CCNC(=O)[C@H]1O[C@@H](n2cnc3c(Nc4ccc(OCC(=O)Nc5ccc(N6CCOCC6)cc5)cc4)ncnc32)[C@H](O)[C@@H]1O | 0.287

SMILES | Activity
Nc1nc(OCCc2c[nH]c3ccc(O)cc23)nc2c1ncn2[C@@H]1O[C@H](CO)[C@@H](O)[C@H]1O | -0.806
O=S(=O)(O)c1ccc(Nc2ncnc3c2ncn3[C@@H]2O[C@H](CO)[C@@H](O)[C@H]2O)cc1 | -1.23
CCNc1nc(OCCc2c[nH]c3ccccc23)nc2c1ncn2[C@@H]1O[C@H](CO)[C@@H](O)[C@H]1O | -1.37
CCNC(=O)[C@H]1O[C@@H](n2cnc3c(Nc4ccc(OCC(=O)NC5CCCCC5)cc4)ncnc32)[C@H](O)[C@@H]1O | -0.308
Nc1ncnc2c1ncn2[C@@H]1O[C@H](C(=O)NC2CC2)[C@@H](O)[C@H]1O | -0.233
CCNC(=O)[C@H]1O[C@@H](n2cnc3c(Nc4ccc(OCC(=O)Nc5ccc(Cl)cc5)cc4)ncnc32)[C@H](O)[C@@H]1O | 1.1
CCNC(=O)[C@H]1O[C@@H](n2cnc3c(Nc4ccc(OCC(=O)Nc5cc(OC)cc(OC)c5)cc4)ncnc32)[C@H](O)[C@@H]1O | 0.461
CCNC(=O)[C@H]1O[C@@H](n2cnc3c(NNC(=O)c4cccs4)nc(Cl)nc32)[C@H](O)[C@@H]1O | -0.097
Nc1nc(OCCc2c[nH]c3cc(Cl)ccc23)nc2c1ncn2[C@@H]1O[C@H](CO)[C@@H](O)[C@H]1O | -0.188
CCNC(=O)[C@H]1O[C@@H](n2cnc3c(NNC(=O)c4ccco4)ncnc32)[C@H](O)[C@@H]1O | 0.29
CCNC(=O)[C@H]1O[C@@H](n2cnc3c(N)nc(C#C[C@@H](O)c4ccccc4)nc32)[C@H](O)[C@@H]1O | 1.04
CC(C)Nc1nc(C#C[C@H](O)c2ccccc2)nc2c1ncn2[C@@H]1O[C@H](CO)[C@@H](O)[C@H]1O | -0.569
CCCCC#Cc1nc(N)c2ncn([C@@H]3O[C@H](CO)[C@@H](O)[C@H]3O)c2n1 | -1.62
CCNc1nc(C#C[C@@H](O)c2ccccc2)nc2c1ncn2[C@@H]1O[C@H](CO)[C@@H](O)[C@H]1O | 0.517
CCNC(=O)[C@H]1O[C@@H](n2cnc3c(NC)ncnc32)[C@H](O)[C@@H]1O | -0.787
Nc1nc(OCCc2cccc3ccccc23)nc2c1ncn2[C@@H]1O[C@H](CO)[C@@H](O)[C@H]1O | -1.01
COc1ccc2[nH]cc(CCOc3nc(N)c4ncn([C@@H]5O[C@H](CO)[C@@H](O)[C@H]5O)c4n3)c2c1 | -0.951
CNc1nc(C#CCCCc2ccccc2)nc2c1ncn2[C@@H]1O[C@H](CO)[C@@H](O)[C@H]1O | -1.62
Nc1nc(OCCc2c[nH]c3ccccc23)nc2c1ncn2[C@@H]1O[C@H](CO)[C@@H](O)[C@H]1O | -0.33
CCNC(=O)[C@H]1O[C@@H](n2cnc3c(NNC(=O)c4ccc(C)o4)ncnc32)[C@H](O)[C@@H]1O | -0.152
CCNC(=O)[C@H]1O[C@@H](n2cnc3c(Nc4ccc(OCC(=O)Nc5ccc(OC)cc5)cc4)nc(Cl)nc32)[C@H](O)[C@@H]1O | -0.366
CCCCC#Cc1nc(NC(C)C)c2ncn([C@@H]3O[C@H](CO)[C@@H](O)[C@H]3O)c2n1 | -1.62
Nc1nc(Cl)nc2c1ncn2[C@@H]1O[C@H](CO)[C@@H](O)[C@H]1O | -0.889
CCNC(=O)[C@H]1O[C@@H](n2cnc3c(Nc4ccc(OCC(=O)Nc5ccc(OC)c(OC)c5)cc4)ncnc32)[C@H](O)[C@@H]1O | 0.533

SMILES | Activity
Nc1nc(OCCc2cccs2)nc2c1ncn2[C@@H]1O[C@H](CO)[C@@H](O)[C@H]1O | -1.1
CCNC(=O)[C@H]1O[C@@H](n2cnc3c(N)nc(OCCc4c[nH]c5ccccc45)nc32)[C@H](O)[C@@H]1O | -0.849
CCNC[C@H]1O[C@@H](n2cnc3c(NC(=N)N)ncnc32)[C@H](O)[C@@H]1O | 0.41
CCCCC#Cc1nc(NCC)c2ncn([C@@H]3O[C@H](CO)[C@@H](O)[C@H]3O)c2n1 | -1.62
Nc1nc(C#C[C@H](O)c2ccccc2)nc2c1ncn2[C@@H]1O[C@H](CO)[C@@H](O)[C@H]1O | -0.412
CNc1nc(C#C[C@H](O)c2ccccc2)nc2c1ncn2[C@@H]1O[C@H](CO)[C@@H](O)[C@H]1O | -1.62
CCNC(=O)[C@H]1O[C@@H](n2cnc3c(N)ncnc32)[C@H](O)[C@@H]1O | 0
CCNC(=O)[C@H]1O[C@@H](n2cnc3c(Nc4ccc(OCC(=O)Nc5ccc(I)cc5C(F)(F)F)cc4)ncnc32)[C@H](O)[C@@H]1O | 0.161
CCNC(=O)[C@H]1O[C@@H](n2cnc3c(NNC(=O)c4ccsc4)nc(Cl)nc32)[C@H](O)[C@@H]1O | -0.449
CNc1nc(C#C[C@@H](O)c2ccccc2)nc2c1ncn2[C@@H]1O[C@H](CO)[C@@H](O)[C@H]1O | -0.035
CCNC(=O)[C@H]1O[C@@H](n2cnc3c(Nc4ccc(OCC(=O)NC5CCCCC5)cc4)nc(Cl)nc32)[C@H](O)[C@@H]1O | -0.29
CCNC(=O)[C@H]1O[C@@H](n2cnc3c(Nc4ccc(OCC(=O)Nc5ccc6c(c5)OCO6)cc4)ncnc32)[C@H](O)[C@@H]1O | 0.64
CCCCC#Cc1nc(NC)c2ncn([C@@H]3O[C@H](CO)[C@@H](O)[C@H]3O)c2n1 | -1.62
CCNC(=O)[C@H]1O[C@@H](n2cnc3c(NNC(=O)c4ccc(C)[nH]4)nc(Cl)nc32)[C@H](O)[C@@H]1O | -0.039
CCNC(=O)[C@H]1O[C@@H](n2cnc3c(NNC(=O)c4ccc(Br)o4)ncnc32)[C@H](O)[C@@H]1O | -0.363
CCNC(=O)[C@H]1O[C@@H](n2cnc3c(Nc4ccc(OCC(=O)Nc5ccc(F)cc5)cc4)ncnc32)[C@H](O)[C@@H]1O | 1.01
Nc1nc(OCCc2c[nH]c3cc(Br)ccc23)nc2c1ncn2[C@@H]1O[C@H](CO)[C@@H](O)[C@H]1O | 0.0389
OC[C@H]1O[C@@H](n2cnc3c(Nc4ccccc4)ncnc32)[C@H](O)[C@@H]1O | -1.31
CC(C)Nc1nc(C#C[C@@H](O)c2ccccc2)nc2c1ncn2[C@@H]1O[C@H](CO)[C@@H](O)[C@H]1O | 0.398
Nc1nc(OCCc2c[nH]c3ccc(Br)cc23)nc2c1ncn2[C@@H]1O[C@H](CO)[C@@H](O)[C@H]1O | -0.416
CCNC(=O)[C@H]1O[C@@H](n2cnc3c(Nc4ccc(OCC(=O)Nc5ccc(OC)cc5)cc4)ncnc32)[C@H](O)[C@@H]1O | 0.68
CCNc1nc(C#C[C@H](O)c2ccccc2)nc2c1ncn2[C@@H]1O[C@H](CO)[C@@H](O)[C@H]1O | -0.579
